ChEMBL document CHEMBL1144053, “Six triterpenoid saponins from Mmaesa laxiflora” (J Nat Prod, 1999)
Calls of active or inactive are those of the source. No cut-off for these calls is given here.

Assays:
A549 = test: Cytotoxicity against human A549 cells by MTT assay; type: functional, cell-based
Procedure, shortened: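 A-549 cells from NCI; standard MTT-based colorimetric cytotoxicity assay.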

[1] = Inhibition of tubulin polymerization at 10 mg/mL by tubulin assembly assay; parameters: scale not given: the % may be the effect or the level left
Procedure, shortened: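 Test compound added to cold (6 °C) tubulin solution; assembly started by shifting the temperature from 6 to 37 °C. Turbidity followed over time, with polymerization rate taken from the slope of the turbidity increase.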

[2] = Inhibition of tubulin polymerization at 1 ug/mL by tubulin assembly assay; parameters: scale not given: the % may be the effect or the level left
Procedure, shortened: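 Compound added to cold (6 °C) tubulin solution; assembly started by a temperature shift from 6 to 37 °C. Turbidity followed over time, with polymerization rate taken as the slope of the turbidity increase.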

## C/C=C(\C)C(=O)O[C@H]1CC(C)(C)C[C@H]2C3=CC[C@@H]4[C@@]5(C)CC[C@H](O[C@@H]6O[C@H](C(=O)O)[C@@H](O)[C@H](O[C@@H]7O[C@H](CO)[C@H](O)[C@H](O)[C@H]7O[C@@H]7O[C@@H](C)[C@H](O)[C@@H](O)[C@H]7O[C@@H]7O[C@@H](C)[C@H](O)[C@@H](O)[C@H]7O)[C@H]6O[C@@H]6O[C@H](CO)[C@@H](O)[C@H](O)[C@H]6O)C(C)(C)[C@@H]5CC[C@@]4(C)[C@]3(C)C[C@@H](O)[C@@]12CO
A549
  Activity: inactive
[1]
  Activity: 41%

## COc1cc2c(c(OC)c1OC)-c1ccc(OC)c(=O)cc1[C@@H](NC(C)=O)CC2
[2]
  Activity: 50%

## C/C=C(\C)C(=O)O[C@H]1CC(C)(C)C[C@H]2C3=CC[C@@H]4[C@@]5(C)CC[C@H](O[C@@H]6O[C@H](C(=O)O)[C@@H](O)[C@H](O[C@@H]7O[C@H](CO)[C@H](O)[C@H](O)[C@H]7O[C@@H]7O[C@@H](C)[C@H](O)[C@@H](O)[C@H]7O[C@@H]7O[C@@H](C)[C@H](O)[C@@H](O)[C@H]7O)[C@H]6O[C@@H]6O[C@H](CO)[C@H](O)[C@H](O)[C@H]6O)C(C)(C)[C@@H]5CC[C@@]4(C)[C@]3(C)C[C@@H](O)[C@@]12CO
A549
  Activity: inactive
[1]
  Activity: 41%

## CCC/C=C\C(=O)O[C@H]1CC(C)(C)C[C@H]2C3=CC[C@@H]4[C@@]5(C)CC[C@H](O[C@@H]6O[C@H](C(=O)O)[C@@H](O)[C@H](O[C@@H]7O[C@H](CO)[C@H](O)[C@H](O)[C@H]7O[C@@H]7O[C@@H](C)[C@H](O)[C@@H](O)[C@H]7O[C@@H]7O[C@@H](C)[C@H](O)[C@@H](O)[C@H]7O)[C@H]6O[C@@H]6O[C@H](CO)[C@H](O)[C@H](O)[C@H]6O)C(C)(C)[C@@H]5CC[C@@]4(C)[C@]3(C)C[C@@H](O)[C@@]12CO
A549
  Activity: inactive
[1]
  Activity: 41%

## C/C=C(\C)C(=O)O[C@H]1CC(C)(C)C[C@H]2C3=CC[C@@H]4[C@@]5(C)CC[C@H](O[C@@H]6O[C@H](C(=O)O)[C@@H](O)[C@H](O[C@@H]7O[C@H](CO)[C@H](O)[C@H](O)[C@H]7O[C@@H]7O[C@@H](C)[C@H](O)[C@@H](O)[C@H]7O[C@@H]7O[C@@H](C)[C@H](O)[C@@H](O)[C@H]7O)[C@H]6O[C@@H]6O[C@H](CO)[C@@H](O)[C@H](O)[C@H]6O)C(C)(C)[C@@H]5CC[C@@]4(C)[C@]3(C)C[C@@H](OC(C)=O)[C@@]12CO
A549
  Activity: inactive
[1]
  Activity: 41%

## C/C=C(\C)C(=O)O[C@H]1CC(C)(C)C[C@H]2C3=CC[C@@H]4[C@@]5(C)CC[C@H](O[C@@H]6O[C@H](C(=O)O)[C@@H](O)[C@H](O[C@@H]7O[C@H](CO)[C@H](O)[C@H](O)[C@H]7O[C@@H]7O[C@@H](C)[C@H](O)[C@@H](O)[C@H]7O[C@@H]7O[C@@H](C)[C@H](O)[C@@H](O)[C@H]7O)[C@H]6O[C@@H]6O[C@H](CO)[C@H](O)[C@H](O)[C@H]6O)C(C)(C)[C@@H]5CC[C@@]4(C)[C@]3(C)C[C@@H](OC(C)=O)[C@@]12CO
A549
  Activity: inactive
[1]
  Activity: 41%

## CCC/C=C\C(=O)O[C@H]1CC(C)(C)C[C@H]2C3=CC[C@@H]4[C@@]5(C)CC[C@H](O[C@@H]6O[C@H](C(=O)O)[C@@H](O)[C@H](O[C@@H]7O[C@H](CO)[C@H](O)[C@H](O)[C@H]7O[C@@H]7O[C@@H](C)[C@H](O)[C@@H](O)[C@H]7O[C@@H]7O[C@@H](C)[C@H](O)[C@@H](O)[C@H]7O)[C@H]6O[C@@H]6O[C@H](CO)[C@@H](O)[C@H](O)[C@H]6O)C(C)(C)[C@@H]5CC[C@@]4(C)[C@]3(C)C[C@@H](O)[C@@]12CO
A549
  Activity: inactive
[1]
  Activity: 41%
